# From publication PMC10209631 (RSC Advances, 2023)
# Read-outs that look alike come from different tables or passages of the source.
# How the values were obtained:
# [1] = system: normal fibroblasts (WI-38); assay: Cytotoxicity; conditions: for selectivity index (SI): SI = WI-38 IC50/IC50 against cancer cells; for IC50: read-out: IC50, normal fibroblasts WI-38; for toxicity to the normal fibroblasts (in words): WI-38 versus cancer cells
# [2] = system: HepG2; assay: Antiproliferative activity; assay type: cell-based; conditions: Homo sapiens, HepG2, 48 h, read-out: antiproliferative activity IC50, HepG2
# [3] = system: MCF-7 cells; assay: Apoptosis assay by annexin V-PI; assay type: cell-based, human; conditions: MCF7, IC50 concentration, 48 h; for necrotic cells (upper left quadrant, UL): DMSO 0.1%
# In short: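 MCF-7 cells seeded at 1 × 10⁵ cells per mL and held overnight at 37 °C, 5% CO₂. Test compound or DMSO added in fresh medium for 48 h. Cells trypsinized, washed twice in PBS, and stained 15 min with annexin V-FITC plus propidium iodide in binding buffer. Flow cytometry scored early apoptotic (LR), late apoptotic (UR) and necrotic (UL) quadrants.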
# [4] = system: MCF-7 cells; assay: Cell cycle analysis; assay type: cell-based, human; conditions: MCF7, IC50 concentration, 48 h
IC50 [2] [µM],Compound,selectivity index (SI) [1],"IC50 ([1]; Homo sapiens, WI-38, 48 h) [µM]",also measured
16.3 ± 1.8,"N#CC(=Cc1ccco1)C(=O)Nc1nnc(NC(=O)c2ccccc2)s1 [Compound 7c, N-(5-(2-Cyano-3-(furan-2-yl)acrylamido)-1,3,4-thiadiazol-2-yl)benzamide]",0.8,22.6 ± 3,–
56.3 ± 7.8,"N#CC(=Cc1ccc([N+](=O)[O-])cc1)C(=O)Nc1nnc(NC(=O)c2ccccc2)s1 [Compound 7e, N-(5-(2-Cyano-3-(4-nitrophenyl)acrylamido)-1,3,4-thiadiazol-2-yl)benzamide]",0.4,23.4 ± 3.6,–
66.1 ± 3.5,"N#CC(=Cc1cccs1)C(=O)Nc1nnc(NC(=O)c2ccccc2)s1 [Compound 7d, N-(5-(2-Cyano-3-(thiophen-2-yl)acrylamido)-1,3,4-thiadiazol-2-yl)benzamide]",0.4,12.3 ± 1.2,toxicity to the normal fibroblasts (in words) [1]: toxic to the normal fibroblasts
6.34 ± 0.9,"N#CC(=Cc1ccc(Cl)cc1Cl)C(=O)Nc1nnc(NC(=O)c2ccccc2)s1 [Compound 7a, N-(5-(2-Cyano-3-(2,4-dichlorophenyl)acrylamido)-1,3,4-thiadiazol-2-yl)benzamide]",1.5,9.18 ± 3.6,toxicity to the normal fibroblasts (in words) [1]: toxic to the normal fibroblasts
14.7 ± 2.1,"N#CC(=Cc1ccc(Cl)cc1)C(=O)Nc1nnc(NC(=O)c2ccccc2)s1 [Compound 7b, N-(5-(3-(4-Chlorophenyl)-2-cyanoacrylamido)-1,3,4-thiadiazol-2-yl)benzamide]",2.4,42.1 ± 2.7,–
21.3 ± 3.7,"COc1cc(C=C(C#N)C(=O)Nc2nnc(NC(=O)c3ccccc3)s2)ccc1O [Compound 7f, N-(5-(2-Cyano-3-(4-hydroxy-3-methoxyphenyl)acrylamido)-1,3,4-thiadiazol-2-yl)benzamide]",0.9,14.5 ± 0.3,–

# Further lines, the compound ahead of its results:
Compound,IC50 [2] [µM],selectivity index (SI) [1],"IC50 ([1]; Homo sapiens, WI-38, 48 h) [µM]",also measured
"N-(5-(2-Cyano-2-(4,6-dioxo-1-phenylpiperidin-2-ylidene)acetamido)-1,3,4-thiadiazol-2-yl)benzamide [Compound 13]",–,0.5,–,"IC50 ([1]; MTT, 48 h, mean ±SEM, three independent experiments): 23.6 ± 3.2 µM"
"N#CC(C(=O)Nc1nnc(NC(=O)c2ccccc2)s1)=C1Nc2ccccc2N1 [Compound 18, N-(5-(2-Cyano-2-(1,3-dihydro-2H-benzo[d]imidazole-2-ylidene)acetamido)-1,3,4-thiadiazol-2-yl)benzamide]",47.3 ± 8.2,1.5,> 100,–
"N#CC(C(=O)Nc1nnc(NC(=O)c2ccccc2)s1)=C1Nc2ccccc2O1 [Compound 19, N-(5-(2-(Benzo[d]oxazol-2(3H)-ylidene)-2-cyanoacetamido)-1,3,4-thiadiazol-2-yl)benzamide]",19.4 ± 1.5,6.1,60.3 ± 3.7,"necrotic cells (upper left quadrant, UL) [3]: 15%; early apoptosis (lower-right quadrant, LR) ([3]; DMSO 3.2%): 15%; cells arrested at G2/M ([4]; DMSO 4.6%): 23.3%"
"Cc1cc(-c2ccccc2)n(-c2nnc(NC(=O)c3ccccc3)s2)c(=O)c1C#N [Compound 10, N-(5-(3-Cyano-4-methyl-2-oxo-6-phenylpyridin-1(2H)-yl)-1,3,4-thiadiazol-2-yl)benzamide]",19.4 ± 1.5,1.7,> 100,–
"N#Cc1c(Nc2ccccc2)n2nc(NC(=O)c3ccccc3)sc2nc1=O [Compound 15, N-(6-Cyano-7-oxo-5-(phenylamino)-7H-[1,3,4]thiadiazolo[3,2-a]pyrimidin-2-yl)benzamide]",16.8 ± 1.7,1.4,19.4 ± 1.5,–
"CSC(SC)=C(C#N)C(=O)Nc1nnc(NC(=O)c2ccccc2)s1 [Compound 17, N-(5-(2-Cyano-3,3-bis(methylthio)acrylamido)-1,3,4-thiadiazol-2-yl)benzamide]",12.5 ± 1,6.0,81.2 ± 4.1,–
"COc1cccc2c1C(=O)c1c(O)c3c(c(O)c1C2=O)C[C@@](O)(C(=O)CO)C[C@@H]3O[C@H]1C[C@H](N)[C@H](O)[C@H](C)O1 [DOX, Doxorubicin, reference compound]",4.5 ± 0.2,–,–,–
"N#CC(C(=O)Nc1nnc(NC(=O)c2ccccc2)s1)=C1SCCN1c1ccccc1 [Compound 14, N-(5-(2-Cyano-2-(3-phenylthiazolidin-2-ylidene)acetamido)-1,3,4-thiadiazol-2-yl)benzamide]",> 100,0.8,53.8 ± 3.4,–
"N=c1oc2ccccc2cc1C(=O)Nc1nnc(NC(=O)c2ccccc2)s1 [Compound 4, N-(5-Benzamido-1,3,4-thiadiazol-2-yl)-2-imino-2H-chromene-3-carboxamide]",48.5 ± 2.9,1.3,29.4 ± 2.2,toxicity to the normal fibroblasts (in words) [1]: toxic to the normal fibroblasts
"N#CC(C(=O)Nc1nnc(NC(=O)c2ccccc2)s1)C(=S)Nc1ccccc1 (centres unmarked) [Compound 16, N-(5-(2-Cyano-3-(phenylamino)-3-thioxopropanamido)-1,3,4-thiadiazol-2-yl)benzamide]",14.7 ± 2.3,4.1,85.9 ± 1.9,–
"Nc1nnc(NC(=O)c2ccccc2)s1 [Compound 2, N-(5-Amino-1,3,4-thiadiazol-2-yl)benzamide]",14.1 ± 1.5,1.0,17.6 ± 4.1,–
"N#CCC(=O)Nc1nnc(NC(=O)c2ccccc2)s1 [Compound 3, N-(5-(2-Cyanoacetamido)-1,3,4-thiadiazol-2-yl)benzamide]",31.3 ± 5.1,1.2,37.4 ± 2.5,–
"N#CC(C(=O)Nc1nnc(NC(=O)c2ccccc2)s1)=C1Oc2cccnc2O1 [Compound 20, N-(5-(2-([1,3]dioxolo[4,5-b]pyridin-2-ylidene)-2-cyanoacetamido)-1,3,4-thiadiazol-2-yl)benzamide]",29.6 ± 3.1,1.5,42.7 ± 2.7,–
"O=C(Nc1nnc(NC(=O)c2cc3ccccc3oc2=O)s1)c1ccccc1 [Compound 5, N-(5-Benzamido-1,3,4-thiadiazol-2-yl)-2-oxo-2H-chromene-3-carboxamide]",63.9 ± 8.9,1.5,91.2 ± 4.6,–
"N#CC(C(=O)Nc1nnc(NC(=O)c2ccccc2)s1)=C1SC(=O)CN1c1ccccc1 [Compound 12, N-(5-(2-Cyano-2-(5-oxo-3-phenylthiazolidin-2-ylidene)acetamido)-1,3,4-thiadiazol-2-yl)benzamide]",69.5 ± 6.5,–,> 100,–
"Cc1cc(C)n(-c2nnc(NC(=O)c3ccccc3)s2)c(=O)c1C#N [Compound 9, N-(5-(3-Cyano-4,6-dimethyl-2-oxopyridin-1(2H)-yl)-1,3,4-thiadiazol-2-yl)benzamide]",39.1 ± 2.7,2.5,50.4 ± 0.9,–
"COc1ccc(C=C(C#N)C(=O)Nc2nnc(NC(=O)c3ccccc3)s2)cc1 [Compound 6b, N-(5-(2-Cyano-3-(4-methoxyphenyl)acrylamido)-1,3,4-thiadiazol-2-yl)benzamide]",15.9 ± 1.3,4.9,50.4 ± 0.9,"induction of apoptosis (in words) [3]: did not induce apoptosis; necrotic cells (upper left quadrant, UL) [3]: 12.5%; sub-G1 percent of cells ([4]; DMSO 7.4%): 53.6%"
